The text below walks through data of ChEMBL document CHEMBL3297719, “Hybrid dopamine uptake blocker-serotonin releaser ligands: a new twist on transporter-focused therapeutics” (ACS Med Chem Lett, 2014).

pEC50, pIC50, pKi: −log10 of the molar value. Activity calls are given as the source filed them. No cut-off for these calls is given here.

Experiment [1] concerns the target T1, Sodium-dependent serotonin transporter (Rattus norvegicus, UniProt P31652). The experiment in a line: Induction of SERT-mediated serotonin release in rat synaptosomes. The format is subcellular, Brain. The gist of the method: (§1)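 Synaptosomes prepared from rat brain homogenate. Each compound was run in both the release assay and the uptake-inhibition assay to classify it as a releasing substrate or an uptake inhibitor. Dose-response curves were then completed only for the assigned activity. Values are means ± SD from N = 3 experiments, each performed in triplicate.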

The target of experiment [2] is T2, 5-hydroxytryptamine receptor 1A (Homo sapiens) (UniProt P08908).
T2 sequence (whole entry): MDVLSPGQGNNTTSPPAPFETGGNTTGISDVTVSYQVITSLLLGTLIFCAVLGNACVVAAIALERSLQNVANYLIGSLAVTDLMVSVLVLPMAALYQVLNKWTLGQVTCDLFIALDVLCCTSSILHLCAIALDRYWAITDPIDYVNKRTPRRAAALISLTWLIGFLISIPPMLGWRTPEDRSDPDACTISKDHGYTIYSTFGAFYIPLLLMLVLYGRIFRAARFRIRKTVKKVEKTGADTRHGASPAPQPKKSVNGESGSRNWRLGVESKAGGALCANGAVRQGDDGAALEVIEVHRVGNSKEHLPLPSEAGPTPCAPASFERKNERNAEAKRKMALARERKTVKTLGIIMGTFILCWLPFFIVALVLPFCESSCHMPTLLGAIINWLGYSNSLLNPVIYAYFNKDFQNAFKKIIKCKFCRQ
The experiment in a line: Agonist activity at human 5HT1A expressed in CHO cells coexpressing Galpha16 at 10 uM by calcium mobilization assay. Type of experiment: functional, cell-based. (A change in cytosolic calcium serves as a functional read-out for many receptors and channels.)

In experiment [3] the target is 5-hydroxytryptamine receptor 2B (Homo sapiens) (UniProt P41595). The experiment in a line: Agonist activity at human 5HT2C expressed in HEK293 cells at 10 uM by calcium mobilization assay. The format is functional, cell-based.
Experiment [4] deals with 5-hydroxytryptamine receptor 2A (Homo sapiens) (UniProt P28223). The experiment in a line: Agonist activity at human 5HT2A expressed in CHOK1 cells at 10 uM after 3 hrs by beta-arrestin recruitment assay. Type of experiment: cell-based. The following applies: CHO-K1. (Activated receptors often draw arrestin, which recruitment assays turn into a signal.)
Experiment [5] addresses Transporter (Rattus norvegicus) (UniProt Q63380). As to the kind of experiment: Inhibition of NET-mediated norepinephrine uptake in rat synaptosomes. The following applies: Brain. The format is subcellular. In short, it runs like this:
as §1

Experiment [6] shares this target. The experiment in a line: Induction of NET-mediated norepinephrine release in rat synaptosomes. Type of experiment: subcellular. The note with it: Brain. In short, it runs like this:
as §1

Experiment [7] addresses 5-hydroxytryptamine receptor 2B (Homo sapiens) (UniProt P41595). As to the kind of experiment: Agonist activity at human 5HT2B expressed in HEK293 cells at 10 uM by calcium mobilization assay. The format is functional, cell-based.
Experiment [8] has as its target T3, Sodium-dependent dopamine transporter (Rattus norvegicus, UniProt P23977). The experiment in a line: Induction of DAT-mediated dopamine release in rat synaptosomes. Type of experiment: subcellular, Brain. The gist of the method: as §1
Experiment [9] has as its target 5-hydroxytryptamine receptor 2A (Homo sapiens) (UniProt P28223). The experiment in a line: Agonist activity at human 5HT2A expressed in HEK293 cells at 10 uM by calcium mobilization assay. The format is functional, cell-based.
In experiment [10] the target is T3, Sodium-dependent dopamine transporter. The experiment in a line: Inhibition of DAT-mediated dopamine uptake in rat synaptosomes. The format is subcellular, Brain. In short, it runs like this: as §1
The target of experiment [11] is T1, Sodium-dependent serotonin transporter. As to the kind of experiment: Inhibition of SERT-mediated serotonin uptake in rat synaptosomes. The format is subcellular, Brain. The gist of the method:
as §1

For experiment [12], the target named is Sodium-dependent serotonin transporter (Homo sapiens, UniProt P31645). As to the kind of experiment: Induction of SERT (unknown origin)-mediated serotonin release.
Experiment [13] concerns the target Sodium-dependent dopamine transporter (Homo sapiens, UniProt Q01959). The experiment in a line: Inhibition of DAT (unknown origin)-mediated dopamine reuptake.

Chain of 5-hydroxytryptamine receptor 2B (Homo sapiens) (P41595 whole entry): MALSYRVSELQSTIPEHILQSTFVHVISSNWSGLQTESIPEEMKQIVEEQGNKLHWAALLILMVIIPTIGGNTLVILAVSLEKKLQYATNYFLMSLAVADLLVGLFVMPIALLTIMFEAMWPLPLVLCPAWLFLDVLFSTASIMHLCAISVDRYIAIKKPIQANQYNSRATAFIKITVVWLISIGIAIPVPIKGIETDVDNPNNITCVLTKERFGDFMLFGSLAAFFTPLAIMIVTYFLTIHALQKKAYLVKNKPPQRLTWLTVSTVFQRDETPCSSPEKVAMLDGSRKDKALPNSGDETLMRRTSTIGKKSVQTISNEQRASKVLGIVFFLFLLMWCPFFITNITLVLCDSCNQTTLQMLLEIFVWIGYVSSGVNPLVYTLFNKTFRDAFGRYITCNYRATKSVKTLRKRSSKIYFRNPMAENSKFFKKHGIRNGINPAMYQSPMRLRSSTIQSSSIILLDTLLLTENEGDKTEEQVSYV
Chain of 5-hydroxytryptamine receptor 2A (Homo sapiens) (P28223 whole entry): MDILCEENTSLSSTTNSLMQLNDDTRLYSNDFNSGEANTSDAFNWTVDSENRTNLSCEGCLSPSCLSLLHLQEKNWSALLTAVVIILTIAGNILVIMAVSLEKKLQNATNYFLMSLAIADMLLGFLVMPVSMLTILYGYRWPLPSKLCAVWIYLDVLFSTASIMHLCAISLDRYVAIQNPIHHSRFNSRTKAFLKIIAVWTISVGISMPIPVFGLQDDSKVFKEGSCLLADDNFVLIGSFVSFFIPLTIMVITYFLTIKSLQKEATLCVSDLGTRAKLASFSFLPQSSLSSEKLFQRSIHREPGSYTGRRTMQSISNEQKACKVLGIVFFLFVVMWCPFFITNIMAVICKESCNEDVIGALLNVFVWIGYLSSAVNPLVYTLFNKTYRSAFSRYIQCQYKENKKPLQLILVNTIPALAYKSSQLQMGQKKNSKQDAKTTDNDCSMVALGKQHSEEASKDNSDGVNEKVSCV
Chain of Transporter (Rattus norvegicus) (Q63380 as listed by the source): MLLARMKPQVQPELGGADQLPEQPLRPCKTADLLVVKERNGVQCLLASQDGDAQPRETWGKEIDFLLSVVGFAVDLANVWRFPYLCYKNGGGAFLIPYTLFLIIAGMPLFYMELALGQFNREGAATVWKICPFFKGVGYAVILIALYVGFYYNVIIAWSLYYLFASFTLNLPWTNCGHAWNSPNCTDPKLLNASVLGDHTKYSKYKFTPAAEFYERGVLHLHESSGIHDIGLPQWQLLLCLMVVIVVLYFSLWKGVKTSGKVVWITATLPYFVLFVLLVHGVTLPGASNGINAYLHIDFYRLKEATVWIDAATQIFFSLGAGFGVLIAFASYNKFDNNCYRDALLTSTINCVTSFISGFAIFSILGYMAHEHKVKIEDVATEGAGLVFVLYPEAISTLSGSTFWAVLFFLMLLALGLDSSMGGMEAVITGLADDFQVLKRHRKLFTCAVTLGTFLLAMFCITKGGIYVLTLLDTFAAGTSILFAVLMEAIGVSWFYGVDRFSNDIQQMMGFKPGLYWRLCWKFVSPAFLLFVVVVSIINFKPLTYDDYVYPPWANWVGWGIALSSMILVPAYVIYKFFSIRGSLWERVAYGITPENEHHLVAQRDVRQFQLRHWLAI
T1 sequence (P31652 whole entry): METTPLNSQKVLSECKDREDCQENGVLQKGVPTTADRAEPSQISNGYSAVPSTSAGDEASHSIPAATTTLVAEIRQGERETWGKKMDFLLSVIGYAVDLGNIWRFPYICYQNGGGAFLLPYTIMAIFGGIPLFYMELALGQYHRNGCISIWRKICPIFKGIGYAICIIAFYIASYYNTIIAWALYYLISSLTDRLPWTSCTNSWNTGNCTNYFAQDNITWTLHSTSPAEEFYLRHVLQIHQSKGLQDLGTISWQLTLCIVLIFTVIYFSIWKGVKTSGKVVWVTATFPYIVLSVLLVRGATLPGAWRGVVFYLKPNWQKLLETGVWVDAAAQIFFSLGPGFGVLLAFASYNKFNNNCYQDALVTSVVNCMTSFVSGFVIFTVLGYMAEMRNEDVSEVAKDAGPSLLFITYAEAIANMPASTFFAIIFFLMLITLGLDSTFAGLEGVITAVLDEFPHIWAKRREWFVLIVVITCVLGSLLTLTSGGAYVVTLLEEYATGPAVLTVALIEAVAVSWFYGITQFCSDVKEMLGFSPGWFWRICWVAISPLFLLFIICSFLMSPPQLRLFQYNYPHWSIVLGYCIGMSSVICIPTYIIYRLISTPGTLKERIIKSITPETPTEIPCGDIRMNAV
T3 sequence (P23977 whole entry): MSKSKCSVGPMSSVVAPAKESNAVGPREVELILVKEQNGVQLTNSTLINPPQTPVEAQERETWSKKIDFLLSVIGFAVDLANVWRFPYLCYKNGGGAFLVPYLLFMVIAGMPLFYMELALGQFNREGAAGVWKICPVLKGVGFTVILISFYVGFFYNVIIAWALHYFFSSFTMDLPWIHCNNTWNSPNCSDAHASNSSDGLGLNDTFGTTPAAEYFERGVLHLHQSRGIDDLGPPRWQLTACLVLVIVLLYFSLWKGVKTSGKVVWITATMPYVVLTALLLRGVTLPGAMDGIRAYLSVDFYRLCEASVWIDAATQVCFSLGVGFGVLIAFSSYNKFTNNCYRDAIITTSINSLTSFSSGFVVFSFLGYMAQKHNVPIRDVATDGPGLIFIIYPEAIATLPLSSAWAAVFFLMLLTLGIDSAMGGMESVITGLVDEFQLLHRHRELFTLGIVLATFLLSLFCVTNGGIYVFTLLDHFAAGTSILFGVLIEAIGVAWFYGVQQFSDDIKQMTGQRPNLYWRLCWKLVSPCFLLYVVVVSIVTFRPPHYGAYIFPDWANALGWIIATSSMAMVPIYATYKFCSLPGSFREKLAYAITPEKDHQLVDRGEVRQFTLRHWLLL
Chain of Sodium-dependent dopamine transporter (Homo sapiens, UniProt Q01959) (Q01959 whole entry): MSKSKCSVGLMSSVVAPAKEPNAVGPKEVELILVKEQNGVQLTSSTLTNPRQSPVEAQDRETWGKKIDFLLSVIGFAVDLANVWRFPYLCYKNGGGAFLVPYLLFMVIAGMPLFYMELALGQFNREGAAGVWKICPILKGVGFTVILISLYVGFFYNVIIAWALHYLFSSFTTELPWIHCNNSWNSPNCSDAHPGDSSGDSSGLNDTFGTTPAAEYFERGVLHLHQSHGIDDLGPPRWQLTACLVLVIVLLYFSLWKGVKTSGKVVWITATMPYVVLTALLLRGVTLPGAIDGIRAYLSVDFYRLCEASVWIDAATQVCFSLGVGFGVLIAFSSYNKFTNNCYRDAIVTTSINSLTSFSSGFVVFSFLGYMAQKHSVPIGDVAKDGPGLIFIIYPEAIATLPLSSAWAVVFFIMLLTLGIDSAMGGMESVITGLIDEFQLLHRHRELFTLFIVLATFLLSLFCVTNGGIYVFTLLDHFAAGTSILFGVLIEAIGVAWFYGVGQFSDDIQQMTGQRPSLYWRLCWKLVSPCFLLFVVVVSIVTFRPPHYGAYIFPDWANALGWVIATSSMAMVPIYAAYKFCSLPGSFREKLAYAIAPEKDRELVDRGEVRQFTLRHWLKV
Chain of Sodium-dependent serotonin transporter (Homo sapiens, UniProt P31645) (P31645 whole entry): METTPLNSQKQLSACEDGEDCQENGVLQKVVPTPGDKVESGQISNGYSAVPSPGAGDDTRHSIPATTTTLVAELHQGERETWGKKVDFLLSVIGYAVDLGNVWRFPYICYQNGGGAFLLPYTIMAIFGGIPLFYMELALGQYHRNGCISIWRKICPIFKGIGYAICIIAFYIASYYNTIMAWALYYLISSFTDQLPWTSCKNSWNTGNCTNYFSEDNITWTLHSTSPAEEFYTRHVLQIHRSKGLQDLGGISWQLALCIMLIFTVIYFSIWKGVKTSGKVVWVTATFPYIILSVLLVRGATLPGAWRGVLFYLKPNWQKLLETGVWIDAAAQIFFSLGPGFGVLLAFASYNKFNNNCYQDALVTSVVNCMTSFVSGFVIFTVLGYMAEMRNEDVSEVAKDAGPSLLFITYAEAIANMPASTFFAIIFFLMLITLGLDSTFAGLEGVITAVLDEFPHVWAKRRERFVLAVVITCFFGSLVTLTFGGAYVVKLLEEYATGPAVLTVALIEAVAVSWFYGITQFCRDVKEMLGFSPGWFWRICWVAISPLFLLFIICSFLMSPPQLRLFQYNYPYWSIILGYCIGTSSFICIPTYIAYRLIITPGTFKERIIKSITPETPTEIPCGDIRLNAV

Turning to `CNC(C)C(=O)c1cccc(Cl)c1` (stereo not drawn), the pEC50 (commonly −log10 of the EC50, conventionally taken in molar units) in experiment [1] is 6.39; in experiment [8], 7.33. Further, the outcome in [2], in experiment [3], in [4], in experiment [7] and in experiment [9] was inactive. In addition, in experiment [5], the inhibition result is “Active”. The outcome in experiment [6] was Active.

`CC(NC1CC1)C(=O)c1ccc(Cl)c(Cl)c1` (stereo not drawn) had a negative-log EC50 (pEC50) in experiment [1] of 6.45. Further, the result in experiment [2], in [3], in experiment [4], in [7] and in [9] was inactive. In addition, in experiment [5], the inhibition entry was “Active”. Besides, the negative logarithm of the IC50 (pIC50) – broadly, the IC50 on a negative log10 scale, so that one unit is a factor of ten – in experiment [10] was 6.37. Also, in experiment [6], the outcome was Active.

With `CCNC(C)C(=O)c1cccc(Cl)c1` (stereo not drawn), the negative logarithm of the IC50 (pIC50) in experiment [11] was less than 5.00; in [10], 5.23. Moreover, the result in [2], in experiment [3], in experiment [4], in experiment [7] and in [9] was inactive. Besides, in experiment [5], the inhibition result was “Active”. In addition, the result in experiment [6] was Active.

Regarding `C[C@H](NC1CC1)C(=O)c1cccc(Cl)c1`, the pEC50 in [1] was 6.25. Also, the result in experiment [2], in experiment [3], in experiment [4], in experiment [7] and in [9] was inactive. In experiment [5], the inhibition entry was “Active”. The molecule further gave a negative-log IC50 (pIC50) in experiment [10] of 6.53. Moreover, the outcome in experiment [6] was Active.

On to `Cc1ccc(C(=O)C(C)NC2CC2)cc1Cl` (stereo not drawn), for which the negative logarithm of the EC50 (pEC50) in [1] was 6.74. The outcome in experiment [2], in [3], in [4], in [7] and in experiment [9] was inactive. Further, in experiment [5], the inhibition entry was “Active”. The molecule further showed a negative logarithm of the IC50 (pIC50) in [10] of 6.23. Also, in experiment [6], the outcome was Active.

Turning to `CCCC(N)Cc1ccccc1` (stereo not drawn), the values for the pIC50 in experiment [11] and in experiment [10] were less than 5.00 and 5.59, respectively. For the same molecule, the outcome in experiment [2], in experiment [3], in [4], in experiment [7] and in [9] was inactive. In addition, the inhibition entry in experiment [5] is “Active”. For the same molecule, the result in experiment [6] was Active.

Molecule `COc1cccc(C(=O)C(C)NC2CC2)c1` (stereo not drawn) had a pEC50 in [1] of 5.99. Besides, the outcome in experiment [2], in experiment [3], in experiment [4], in [7] and in experiment [9] was inactive. Further, the inhibition entry in experiment [5] is “Active”. For the same molecule, the pIC50 in [10] is 5.62. The outcome in [6] was Active.

In experiment [1], `Cc1ccc(C(=O)C(C)NC2CC2)cc1` (stereo not drawn) had a negative-log EC50 (pEC50) of 6.18. Also, the outcome in experiment [2], in experiment [3], in [4], in experiment [7] and in experiment [9] was inactive. Also, the inhibition entry in experiment [5] is “Active”. For the same molecule, in experiment [10], the pIC50 is 5.96. Also, the outcome in [6] was Active.

`CCNC(C)C(=O)c1ccccc1` (stereo not drawn) had a pEC50 in experiment [12] of 5.67. Also, in experiment [13], the pKi (usually −log10 of the Ki, conventionally taken in molar units) was 5.99.

In experiment [1], `Cc1cccc(C(=O)C(C)NC2CC2)c1` (stereo not drawn) had a pEC50 of 5.97. Further, the result in [2], in experiment [3], in experiment [4], in [7] and in experiment [9] was inactive. In [5], the inhibition entry was “Active”. Besides, the negative-log IC50 (pIC50) in experiment [10] is 5.96. For the same molecule, the outcome in experiment [6] was Active.

Molecule `CCC(NC)C(=O)c1ccccc1` (stereo not drawn) had a pIC50 in experiment [11] of less than 5.00. Besides, the result in [2], in experiment [3], in [4], in experiment [7] and in experiment [9] was inactive. Also, in [5], the inhibition entry was “Active”. The outcome in [6] was Active. This molecule also gave a negative-log EC50 (pEC50) in experiment [8] of 6.39.

Molecule `C[C@@H](NC1CC1)C(=O)c1cccc(Cl)c1` showed a negative logarithm of the EC50 (pEC50) in experiment [1] of 6.13. Also, the result in experiment [2], in experiment [3], in [4], in [7] and in experiment [9] was inactive. Moreover, the inhibition entry in [5] is “Active”. Also, the pIC50 in experiment [10] is 6.43. Also, in [6], the outcome was Active.

Consider `CC(NC1CC1)C(=O)c1ccc(Cl)cc1` (stereo not drawn), for which the pEC50 in experiment [1] was 5.79. Moreover, the result in [2], in experiment [3], in experiment [4], in [7] and in experiment [9] was inactive. Moreover, the inhibition result in experiment [5] was “Active”. In addition, in experiment [10], the pIC50 is 5.70. Besides, in experiment [6], the outcome was Active.

On to `CCC(Cc1ccccc1)NC` (stereo not drawn), for which the pEC50 in [1] was 5.33; in experiment [8] it was 6.65. Also, the outcome in experiment [2], in experiment [3], in experiment [4], in experiment [7] and in experiment [9] was inactive. Besides, the inhibition result in [5] was “Active”. Further, in experiment [6], the result was Active.

Turning to `CC(N)Cc1cccc(Cl)c1` (stereo not drawn), the result in experiment [2], in experiment [3], in [4], in experiment [7] and in experiment [9] was inactive. Also, the inhibition entry in experiment [5] is “Active”. Besides, in [6], the outcome was Active.

In turn, `CC(NC1CC1)C(=O)c1cccc(Br)c1` (stereo not drawn) had a pEC50 in [1] of 6.21. The result in experiment [2], in [3], in experiment [4], in experiment [7] and in experiment [9] was inactive. In addition, in experiment [5], the inhibition entry was “Active”. For the same molecule, the negative-log IC50 (pIC50) in experiment [10] was 6.41. The result in [6] was Active.

`CC(NC1CC1)C(=O)c1cccc(Cl)c1` (stereo not drawn) showed a pEC50 in experiment [1] of 5.88. The result in experiment [2], in experiment [3], in experiment [4], in [7] and in experiment [9] was inactive. In addition, the inhibition entry in experiment [5] is “Active”. Further, in experiment [10], the negative-log IC50 (pIC50) is 6.27. Further, the result in [6] was Active.

With `CCCNC(C)C(=O)c1cccc(Cl)c1` (stereo not drawn), the results for the pIC50 in [11] and in experiment [10] were less than 5.00 and 6.10, respectively. Moreover, the outcome in experiment [2], in [3], in experiment [4], in experiment [7] and in experiment [9] was inactive. Moreover, the inhibition entry in experiment [5] is “Active”. Further, the outcome in [6] was Active.
